Test results published in ChEMBL document CHEMBL1154693, “Discovery of trans-4-[1-[[2,5-Dichloro-4-(1-methyl-3-indolylcarboxamido)phenyl]acetyl]-(4S)-methoxy-(2S)-pyrrolidinylmethoxy]cyclohexanecarboxylic acid: an orally active, selective very late antigen-4 antagonist” (J Med Chem, 2009).

Legend:
[1] = Drug level in BALB/c mouse serum at 10 mg/kg, po after 15 mins; type: ADME, organism-based; parameters: dose 10 mg/kg, route oral; details: read-out: Drug uptake
How it was run: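 Serum (final 0.01-10%) assayed in the VLA-4/VCAM-1 binding assay, and concentration estimated from a calibration curve of compound spiked into untreated mouse serum.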

[2] = target: T1, Integrin alpha-4/beta-1 (Homo sapiens, UniProt P05556+P13612); experiment: Inhibition of europium labeled human VCAM1/Fc chimera binding to human VLA-4 alpha-4-beta-1 expressed in Chinese hamster 4B4 cells by fluorimetric assay; type: cell-based
T1 sequence (P05556 whole entry): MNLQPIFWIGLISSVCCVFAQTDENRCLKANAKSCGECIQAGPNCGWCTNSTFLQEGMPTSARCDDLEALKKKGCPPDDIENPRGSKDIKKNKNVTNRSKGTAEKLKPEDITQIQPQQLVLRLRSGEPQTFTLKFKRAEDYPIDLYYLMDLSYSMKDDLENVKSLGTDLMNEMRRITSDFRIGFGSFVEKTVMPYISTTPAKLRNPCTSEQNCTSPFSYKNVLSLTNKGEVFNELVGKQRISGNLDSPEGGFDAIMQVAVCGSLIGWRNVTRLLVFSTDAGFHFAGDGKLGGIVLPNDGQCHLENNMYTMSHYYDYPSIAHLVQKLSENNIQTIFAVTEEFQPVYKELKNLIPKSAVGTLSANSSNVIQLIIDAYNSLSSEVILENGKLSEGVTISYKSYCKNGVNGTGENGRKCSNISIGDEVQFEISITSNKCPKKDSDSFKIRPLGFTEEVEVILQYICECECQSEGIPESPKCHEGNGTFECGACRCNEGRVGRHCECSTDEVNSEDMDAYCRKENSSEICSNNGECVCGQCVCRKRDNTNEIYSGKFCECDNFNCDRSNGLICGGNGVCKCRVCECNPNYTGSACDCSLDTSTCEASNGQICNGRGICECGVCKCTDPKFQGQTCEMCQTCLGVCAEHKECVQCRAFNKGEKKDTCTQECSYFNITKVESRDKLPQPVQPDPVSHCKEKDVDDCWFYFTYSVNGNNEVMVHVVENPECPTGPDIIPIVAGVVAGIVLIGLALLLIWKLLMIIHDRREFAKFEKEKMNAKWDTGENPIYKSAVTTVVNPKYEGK
T1 sequence (P13612 whole entry): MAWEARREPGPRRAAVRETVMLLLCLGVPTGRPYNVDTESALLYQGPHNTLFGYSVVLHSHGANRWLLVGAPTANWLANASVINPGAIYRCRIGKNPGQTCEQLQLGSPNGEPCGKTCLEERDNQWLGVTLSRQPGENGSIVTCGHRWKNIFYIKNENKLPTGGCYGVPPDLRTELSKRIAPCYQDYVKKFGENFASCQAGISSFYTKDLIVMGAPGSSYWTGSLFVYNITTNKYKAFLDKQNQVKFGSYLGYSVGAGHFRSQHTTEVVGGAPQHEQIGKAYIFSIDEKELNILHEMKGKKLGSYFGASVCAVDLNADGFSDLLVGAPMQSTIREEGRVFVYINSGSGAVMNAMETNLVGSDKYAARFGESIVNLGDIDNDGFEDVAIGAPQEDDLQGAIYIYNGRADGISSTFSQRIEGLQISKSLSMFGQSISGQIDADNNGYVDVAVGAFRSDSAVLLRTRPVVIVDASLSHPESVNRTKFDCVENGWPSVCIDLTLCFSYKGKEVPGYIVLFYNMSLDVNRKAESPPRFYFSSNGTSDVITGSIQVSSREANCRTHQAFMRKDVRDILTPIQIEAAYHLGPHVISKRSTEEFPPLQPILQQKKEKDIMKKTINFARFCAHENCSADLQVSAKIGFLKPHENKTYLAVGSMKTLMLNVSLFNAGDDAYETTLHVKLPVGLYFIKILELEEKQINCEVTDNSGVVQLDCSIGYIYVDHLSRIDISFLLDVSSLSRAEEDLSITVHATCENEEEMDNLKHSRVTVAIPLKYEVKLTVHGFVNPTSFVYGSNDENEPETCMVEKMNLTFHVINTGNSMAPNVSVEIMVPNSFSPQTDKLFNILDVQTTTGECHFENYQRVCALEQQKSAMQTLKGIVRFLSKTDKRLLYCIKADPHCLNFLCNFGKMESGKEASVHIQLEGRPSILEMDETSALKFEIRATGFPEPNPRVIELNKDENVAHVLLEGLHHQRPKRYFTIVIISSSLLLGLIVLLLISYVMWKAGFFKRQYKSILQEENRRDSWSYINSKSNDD

[3] = target: T1, Integrin alpha-4/beta-1; experiment: Inhibition of europium labeled human VCAM1/Fc chimera binding to human VLA-4 alpha-4-beta-1 expressed in Chinese hamster 4B4 cells in presence of 3% HSA by fluorimetric assay; type: cell-based
How it was run: (§1)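 CHO-K1 4B4 cells transfected with human α4 and β1, plated at 3 × 10⁵ cells/mL and cultured 2 days, washed with HEPES pH 7.5 buffer containing Ca, Mg, Mn. Compound plus Eu-labeled human VCAM-1/Fc (final 1 nM), with or without human serum albumin, 60 min at room temperature; washed, Eu time-resolved fluorescence read; duplicates.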

[4] = target: T1, Integrin alpha-4/beta-1; experiment: Inhibition of europium labeled human VCAM1/Fc chimera binding to human VLA-4 alpha-4-beta-1 expressed in Chinese hamster 4B4 cells at 1.7 uM in presence of 3% HSA by fluorimetric assay; type: cell-based; how it was run: as §1
[5] = target: T1, Integrin alpha-4/beta-1; experiment: Inhibition of europium labeled human VCAM1/Fc chimera binding to human VLA-4 alpha-4-beta-1 expressed in Chinese hamster 4B4 cells at 1.8 uM in presence of 3% HSA by fluorimetric assay; type: cell-based; how it was run: as §1
[6] = test system: Mus musculus; experiment: Antiinflammatory activity in Ascaris suum antigen-induced BALB/c AnNCrj mouse asthma model assessed as inhibition of eosinophil infiltration in BAL fluid at 5 mg.kg, po bid administered 15 mins before and 8, 24 and 32 hrs after antigen challenge measured 48 hrs after antigen challenge; type: functional
How it was run: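 Female BALB/c AnNCrj mice given cyclophosphamide 150 mg/kg po (day 0), sensitized ip with Ascaris suum extract plus alum on days 2 and 14, challenged intratracheally day 22. Compound in 0.5% MC/0.03% Tween 80 po 15 min before and 8, 24, 32 h after challenge; BAL at 48 h, eosinophils from total count times Wright-stained differential.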

[7] = Volume of distribution at steady state in Sprague-Dawley rat at 1 mg/kg, iv; type: ADME, organism-based; parameters: dose 1 mg/kg, route intravenous; details: in vivo, read-out: Vdss
How it was run: (§2)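 Male Sprague-Dawley rats (7 weeks), fasted 18 h, four per group. 1 mg/kg oral in 0.5% MC or iv in saline, each with 3 equiv NaOH. Plasma drawn at 0.08 (iv) or 0.25 (po), 0.5, 1, 2 and 6 h; LC/MS/MS quantitation, noncompartmental parameters.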

[8] = Half life in Sprague-Dawley rat at 1 mg/kg, iv; type: ADME, organism-based; parameters: dose 1 mg/kg, route intravenous; details: in vivo; how it was run: as §2
[9] = Clearance in Sprague-Dawley rat at 1 mg/kg, iv; type: ADME, organism-based; parameters: dose 1 mg/kg, route intravenous; details: in vivo; how it was run: as §2
[10] = test system: Mus musculus; experiment: Toxicity in BALB/c AnNCrj mouse assessed as induction of cholestatic liver injury at 25 mg/kg, po for 2 days; type: organism-based; parameters: dose 25 mg/kg, route oral; details: in vivo, 48 h
How it was run: (§3)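 Mice dosed iv at 50 mg/kg or orally at 25 or 200 (mg/kg)/day for 2 days, then assessed for liver injury.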

[11] = test system: Mus musculus; experiment: Toxicity in BALB/c AnNCrj mouse assessed as induction of cholestatic liver injury at 50 mg/kg, iv for 2 days; type: organism-based; parameters: dose 50 mg/kg, route intravenous; details: in vivo, 48 h; how it was run: as §3
[12] = target: T1, Integrin alpha-4/beta-1; experiment: Inhibition of europium labeled human VCAM1/Fc chimera binding to human VLA-4 alpha-4-beta-1 expressed in Chinese hamster 4B4 cells at 1.7 uM by fluorimetric assay; type: cell-based; how it was run: as §1
[13] = in vivo; details: rat, plasma
[14] = Oral bioavailability in rat; details: in vivo
[15] = target: T1, Integrin alpha-4/beta-1; experiment: Inhibition of europium labeled human VCAM1/Fc chimera binding to human VLA-4 alpha-4-beta-1 expressed in Chinese hamster 4B4 cells at 2 uM by fluorimetric assay; type: cell-based; how it was run: as §1
[16] = target: T1, Integrin alpha-4/beta-1; experiment: Inhibition of europium labeled human VCAM1/Fc chimera binding to human VLA-4 alpha-4-beta-1 expressed in Chinese hamster 4B4 cells at 2 uM in presence of 3% HSA by fluorimetric assay; type: cell-based; how it was run: as §1

## O=C(Nc1ccc(CC(=O)N2C[C@@H](F)C[C@H]2CO[C@H]2CC[C@H](C(=O)O)CC2)cc1Cl)c1nsc2ccccc12
[1]
  concentration at 0.25 h: 2.15 µg/mL
[2]
  IC50: 0.0027 µM
[3]
  IC50: 0.196 µM

## CCn1cc(C(=O)Nc2ccc(CC(=O)N3C[C@@H](F)C[C@H]3CO[C@H]3CC[C@H](C(=O)O)CC3)cc2Cl)c2ccccc21
[4]
  inhibition: 21%
[2]
  IC50: 0.204 µM

## Cc1cc(F)ccc1Nc1nc2ccc(CC(=O)N3C[C@@H](F)C[C@H]3CO[C@H]3CC[C@H](C(=O)O)CC3)c(F)c2o1
[2]
  IC50: 0.012 µM
[3]
  IC50: 1.68 µM

## Cn1cc(C(=O)Nc2cc(F)c(CC(=O)N3CCC[C@H]3CO[C@H]3CC[C@H](C(=O)O)CC3)cc2Cl)c2ccccc21
[2]
  IC50: 0.012 µM
[3]
  IC50: 0.37 µM

## O=C(Cc1ccc(Nc2nc3ccccc3o2)c(Cl)c1)N1C[C@@H](F)C[C@H]1CO[C@H]1CC[C@H](C(=O)O)CC1
[1]
  concentration at 0.25 h: 0.508 µg/mL
[2]
  IC50: 0.0059 µM
[3]
  IC50: 0.138 µM

## Cc1c(F)cccc1Nc1nc2ccc(CC(=O)N3C[C@@H](F)C[C@H]3CO[C@H]3CC[C@H](C(=O)O)CC3)c(F)c2o1
[2]
  IC50: 0.047 µM
[5]
  inhibition: 13%

## O=C(Nc1cc(F)c(CC(=O)N2C[C@@H](F)C[C@H]2CO[C@H]2CC[C@H](C(=O)O)CC2)cc1Cl)N1CCc2ccccc21
[1]
  concentration at 0.25 h: 2.96 µg/mL
[2]
  IC50: 0.0027 µM
[3]
  IC50: 0.171 µM

## CO[C@H]1C[C@@H](CO[C@H]2CC[C@H](C(=O)O)CC2)N(C(=O)Cc2cc(Cl)c(NC(=O)c3cn(C)c4ccccc34)cc2F)C1
[6]
  inhibition (INH): 30%
[1]
  concentration at 0.25 h: 9.4 µg/mL
[2]
  IC50: 0.0029 µM
[3]
  IC50: 0.036 µM

## O=C(Nc1ccc(CC(=O)N2C[C@@H](F)C[C@H]2CO[C@H]2CC[C@H](C(=O)O)CC2)cc1Cl)N1CCc2ccccc21
[1]
  concentration at 0.25 h: 1.1 µg/mL
[2]
  IC50: 0.0019 µM
[3]
  IC50: 0.083 µM

## O=C(Nc1cc(F)c(CC(=O)N2C[C@@H](F)C[C@H]2CO[C@H]2CC[C@H](C(=O)O)CC2)cc1Cl)c1noc2ccccc12
[4]
  inhibition: 19%
[2]
  IC50: 0.128 µM

## O=C(Cc1ccc(Nc2nc3cccc(F)c3o2)c(Cl)c1)N1C[C@@H](F)C[C@H]1CO[C@H]1CC[C@H](C(=O)O)CC1
[2]
  IC50: 0.04 µM
[3]
  IC50: 1.03 µM

## Cn1cc(C(=O)Nc2cc(F)c(CC(=O)N3C[C@@H](F)C[C@H]3CO[C@H]3CC[C@H](C(=O)O)CC3)cc2Cl)c2ccccc21
[6]
  inhibition (INH): 57%
[1]
  concentration at 0.25 h: 11.4 µg/mL
[7]
  Vd: 0.153 L/kg
[2]
  IC50: 0.005 µM
[8]
  half-life: 54 min
[9]
  clearance: 0.156 L/h/kg
[10]
  Activity: Toxic
[3]
  IC50: 0.284 µM
[11]
  Activity: Toxic

## Cc1cccc2oc(Nc3ccc(CC(=O)N4C[C@@H](F)C[C@H]4CO[C@H]4CC[C@H](C(=O)O)CC4)cc3Cl)nc12
[2]
  IC50: 0.012 µM
[3]
  IC50: 0.29 µM

## O=C(Nc1ccc(CC(=O)N2C[C@@H](F)C[C@H]2CO[C@H]2CC[C@H](C(=O)O)CC2)cc1Cl)c1nccc2ccccc12
[2]
  IC50: 0.014 µM
[3]
  IC50: 0.418 µM

## Cc1ccccc1Nc1nc2ccc(CC(=O)N3C[C@@H](F)C[C@H]3CO[C@H]3CC[C@H](C(=O)O)CC3)c(F)c2o1
[1]
  concentration at 0.25 h: 0.363 µg/mL
[2]
  IC50: 0.003 µM
[3]
  IC50: 0.07 µM

## CC(C)n1cc(C(=O)Nc2ccc(CC(=O)N3C[C@@H](F)C[C@H]3CO[C@H]3CC[C@H](C(=O)O)CC3)cc2Cl)c2ccccc21
[12]
  inhibition: 41%
[4]
  inhibition: 8%

## Cc1ccccc1NC(=O)Nc1ccc(CC(=O)N2C[C@@H](F)C[C@H]2COc2ccc(C(=O)O)cc2)cc1Cl
[13]
  clearance: 1.89 L/h/kg
[14]
  bioavailability: 11%

## O=C(Nc1cc(F)c(CC(=O)N2C[C@@H](F)C[C@H]2CO[C@H]2CC[C@H](C(=O)O)CC2)cc1Cl)c1nccc2ccccc12
[2]
  IC50: 0.032 µM
[3]
  IC50: 1.67 µM

## Cc1ccc(F)cc1Nc1nc2ccc(CC(=O)N3C[C@@H](F)C[C@H]3CO[C@H]3CC[C@H](C(=O)O)CC3)cc2o1
[1]
  concentration at 0.25 h: 0.448 µg/mL
[2]
  IC50: 0.0044 µM
[3]
  IC50: 0.131 µM

## O=C(Nc1ccc(CC(=O)N2C[C@@H](F)C[C@H]2CO[C@H]2CC[C@H](C(=O)O)CC2)cc1Cl)c1c[nH]c2ccccc12
[1]
  concentration at 0.25 h: 0.193 µg/mL
[7]
  Vd: 0.668 L/kg
[2]
  IC50: 0.00053 µM
[8]
  half-life: 12 min
[9]
  clearance: 3.67 L/h/kg
[3]
  IC50: 0.0039 µM

## O=C(Cc1ccc(Nc2nc3ccc(F)cc3o2)c(Cl)c1)N1C[C@@H](F)C[C@H]1CO[C@H]1CC[C@H](C(=O)O)CC1
[2]
  IC50: 0.02 µM
[3]
  IC50: 0.63 µM

## Cc1ccccc1Cc1nc2ccc(CC(=O)N3C[C@@H](F)C[C@H]3CO[C@H]3CC[C@H](C(=O)O)CC3)cc2o1
[15]
  inhibition: 33%
[16]
  inhibition: 7%

## Cn1cc(C(=O)Nc2cc(Cl)c(CC(=O)N3C[C@@H](O)C[C@H]3CO[C@H]3CC[C@H](C(=O)O)CC3)cc2Cl)c2ccccc21
[1]
  concentration at 0.25 h: 0.093 µg/mL
[2]
  IC50: 0.0078 µM
[3]
  IC50: 0.07 µM

## O=C(Nc1cc(F)c(CC(=O)N2C[C@@H](F)C[C@H]2CO[C@H]2CC[C@H](C(=O)O)CC2)cc1Cl)c1nsc2ccccc12
[1]
  concentration at 0.25 h: 0.307 µg/mL
[2]
  IC50: 0.0075 µM
[3]
  IC50: 0.176 µM

## O=C(Nc1cc(F)c(CC(=O)N2C[C@@H](F)C[C@H]2CO[C@H]2CC[C@H](C(=O)O)CC2)cc1Cl)c1n[nH]c2ccccc12
[1]
  concentration at 0.25 h: 0.848 µg/mL
[2]
  IC50: 0.0085 µM
[3]
  IC50: 0.108 µM

## Cn1cc(C(=O)Nc2cc(F)c(CC(=O)N3C[C@@H](O)C[C@H]3CO[C@H]3CC[C@H](C(=O)O)CC3)cc2Cl)c2ccccc21
[1]
  concentration at 0.25 h: 0.452 µg/mL
[2]
  IC50: 0.0064 µM
[3]
  IC50: 0.045 µM

## Cc1ccc(F)cc1Nc1nc2ccc(CC(=O)N3C[C@@H](F)C[C@H]3CO[C@H]3CC[C@H](C(=O)O)CC3)c(F)c2o1
[1]
  concentration at 0.25 h: 0.912 µg/mL
[2]
  IC50: 0.0028 µM
[3]
  IC50: 0.439 µM

## Cn1cc(C(=O)Nc2cc(Cl)c(CC(=O)N3C[C@@H](F)C[C@H]3CO[C@H]3CC[C@H](C(=O)O)CC3)cc2Cl)c2ccccc21
[1]
  concentration at 0.25 h: 1.88 µg/mL
[2]
  IC50: 0.0055 µM
[3]
  IC50: 0.241 µM

## Cn1cc(C(=O)Nc2ccc(CC(=O)N3C[C@@H](F)C[C@H]3CO[C@H]3CC[C@H](C(=O)O)CC3)cc2Cl)c2ccccc21
[6]
  inhibition (INH): 13%
[1]
  concentration at 0.25 h: 5.16 µg/mL
[7]
  Vd: 0.139 L/kg
[2]
  IC50: 0.0026 µM
[8]
  half-life: 42 min
[9]
  clearance: 0.3 L/h/kg
[3]
  IC50: 0.092 µM

## O=C(Cc1ccc(Nc2nc3cc(F)ccc3o2)c(Cl)c1)N1C[C@@H](F)C[C@H]1CO[C@H]1CC[C@H](C(=O)O)CC1
[1]
  concentration at 0.25 h: 0.358 µg/mL
[2]
  IC50: 0.0073 µM
[3]
  IC50: 0.223 µM
